An excerpt weighted towards active compounds, which were near 2.3% of everything screened.
TRPC4 inh: inhibitors of mouse TRPC4 channel; Q9QUQ5; HEK293 TRPC4beta/mu-opioid, DAMGO-evoked Fluo4 calcium flux; stronger effect = lower value; B-score at 10 µM; hit rate 0.39% among 300,000; AID 2247;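 active = B-score over 3 SD under the library average, no early fluorescence shift, positive overall ratio signal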
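Assay system – HEK293 line stably carrying TRPC4beta and mu-opioid receptor · Doses – single dose · Detection – Fluo4 calcium-dye fluorescence, kinetic read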
TRPC4 agonist: activators of mouse TRPC4 channel | hit rate 0.49% among 310,000 | AID 2237 | B-score at 10 µM | HEK293 TRPC4beta/mu-opioid, Fluo4 calcium fluorescence; stronger effect = higher value;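 active = B-score above 5 SD of library B-scores, and initial fluorescence ratio not above library mean plus 5 SD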;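 note: positive B-score marks a calcium rise read as TRPC4 activation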
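System – HEK293 cells stably co-expressing mouse TRPC4beta and mu-opioid receptor · Signal – Fluo4 calcium-sensitive dye fluorescence, kinetic, 1 Hz baseline · Benchmarks – buffer (low) and maximal DAMGO (high) · Read-out – B score of integrated fluorescence ratio per well · Incubation – dye loading 45 min room temperature, 110 s kinetic read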
TRPC4 PAM: TRPC4 (mouse) allosteric potentiation | Q9QUQ5 | HEK293 TRPC4beta/mu-opioid, DAMGO EC20, Fluo-4 Ca2+ flux; stronger effect = higher value | B-score at 10 µM | hit rate 0.42% among 310,000 | AID 2227;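 active = B-score of calcium response area above 5 SD of library B-scores, with initial fluorescence ratio within 5 SD of library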;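 note: B-score of integrated fluorescence ratio over time as area under calcium response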
TRPC6 act: activators of mouse TRPC6 channel; AID 2550; B-score at 10 µM; hit rate 0.13% among 310,000; HEK293-TRPC6 membrane potential dye fluorescence; stronger effect = higher value;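 active = B-score of the integrated fluorescence ratio above library mean plus 3 SD, and starting fluorescence ratio within library mean plus 5 SD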;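 note: higher score means more depolarization so channel activation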
Target sequence (Q61143 whole entry, looked up): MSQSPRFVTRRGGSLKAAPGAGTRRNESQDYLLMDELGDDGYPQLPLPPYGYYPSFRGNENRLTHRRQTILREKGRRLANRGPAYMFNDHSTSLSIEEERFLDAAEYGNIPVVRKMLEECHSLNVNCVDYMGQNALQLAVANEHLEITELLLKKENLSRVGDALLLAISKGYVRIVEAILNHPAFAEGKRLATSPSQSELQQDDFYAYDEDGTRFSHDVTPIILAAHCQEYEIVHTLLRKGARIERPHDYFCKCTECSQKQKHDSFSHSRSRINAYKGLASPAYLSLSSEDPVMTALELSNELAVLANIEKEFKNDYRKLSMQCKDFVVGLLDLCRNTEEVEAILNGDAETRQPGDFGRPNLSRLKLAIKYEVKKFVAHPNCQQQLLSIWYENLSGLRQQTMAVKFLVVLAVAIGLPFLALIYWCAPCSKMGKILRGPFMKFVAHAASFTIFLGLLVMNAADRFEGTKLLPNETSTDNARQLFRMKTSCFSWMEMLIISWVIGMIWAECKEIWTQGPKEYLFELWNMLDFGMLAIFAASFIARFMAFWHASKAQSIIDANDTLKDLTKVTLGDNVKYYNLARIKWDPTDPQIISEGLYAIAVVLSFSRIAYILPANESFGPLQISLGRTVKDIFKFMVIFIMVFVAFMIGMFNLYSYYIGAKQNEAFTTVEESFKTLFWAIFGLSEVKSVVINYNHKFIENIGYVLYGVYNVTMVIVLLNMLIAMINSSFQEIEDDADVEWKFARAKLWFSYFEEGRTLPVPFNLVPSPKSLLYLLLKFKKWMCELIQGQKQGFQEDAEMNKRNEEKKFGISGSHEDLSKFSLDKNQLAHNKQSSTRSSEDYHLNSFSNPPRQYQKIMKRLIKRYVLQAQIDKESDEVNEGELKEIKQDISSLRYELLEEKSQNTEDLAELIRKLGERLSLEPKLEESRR
TRPC6 inh: blocks the mouse TRPC6 cation channel; Q61143; HEK293-TRPC6, membrane potential dye, ACh-evoked depolarization; stronger effect = lower value; B-score at 10 µM; hit rate 1.1% among 310,000; AID 2553;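 active = B-score under library mean minus 3 SD, initial fluorescence not abnormally high, positive integrated signal ratio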;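 note: B-score derived from integrated fluorescence ratio over the kinetic read; more negative B-score means stronger inhibition of depolarization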
The depositor's hits bear a star.

What do the screens show for `Nc1cc(C(F)(F)F)ccc1Nc1ccccc1`?
TRPC4 inh: -6*; TRPC4 agonist: inactive; TRPC4 PAM: inactive; TRPC6 act: inactive; TRPC6 inh: inactive

What do the screens show for `OCCC1CN(Cc2ccc(Oc3ncccn3)cc2)CCN1Cc1ccc(F)c(F)c1` (stereo not drawn)?
TRPC4 inh: inactive; TRPC4 agonist: inactive; TRPC4 PAM: inactive; TRPC6 act: inactive; TRPC6 inh: inactive

How did O=c1c2cc(Cl)ccc2nc(-c2ccccc2)n1O do in these assays?
TRPC4 inh: inactive; TRPC4 agonist: inactive; TRPC4 PAM: inactive; TRPC6 act: inactive; TRPC6 inh: inactive

Results for CCOc1ccccc1NC=C1C(=O)OC2(CCCCC2)OC1=O ?
TRPC4 inh: inactive; TRPC4 agonist: inactive; TRPC4 PAM: inactive; TRPC6 act: inactive; TRPC6 inh: inactive

What do the screens show for `CCOc1cc(/C=C(\C#N)C(=O)Nc2cccc(C(=O)O)c2)cc(Br)c1OC(=O)c1ccc(OC)cc1`?
TRPC4 inh: inactive; TRPC4 agonist: inactive; TRPC4 PAM: 22*; TRPC6 act: inactive; TRPC6 inh: inactive

What do the screens show for `COc1cc(/C=N/NC(=O)c2ccc(-c3ccccc3)cc2)cc(OC)c1OC`?
TRPC4 inh: inactive; TRPC4 agonist: inactive; TRPC4 PAM: inactive; TRPC6 act: inactive; TRPC6 inh: inactive

How did OC(C#CCN1CCCC1)c1ccccc1 (stereo not drawn) do in these assays?
TRPC4 inh: inactive; TRPC4 agonist: inactive; TRPC4 PAM: inactive; TRPC6 act: inactive; TRPC6 inh: inactive

How did COc1ccccc1N1CCN(C(c2cccs2)C(C)NC(=O)c2ccco2)CC1 (stereo not drawn) do in these assays?
TRPC4 inh: inactive; TRPC4 agonist: 103*; TRPC4 PAM: inactive; TRPC6 act: inactive; TRPC6 inh: inactive

Results for OCCC1CN(Cc2ccccc2-c2ccco2)CCN1Cc1ccccc1 (stereo not drawn) ?
TRPC4 inh: inactive; TRPC4 agonist: 113*; TRPC4 PAM: inactive; TRPC6 act: inactive; TRPC6 inh: inactive

Results for CCN(C(=O)c1cnc(NC(C)C)cc1C(F)(F)F)c1ccc(Cl)cc1Cl ?
TRPC4 inh: -6*; TRPC4 agonist: inactive; TRPC4 PAM: inactive; TRPC6 act: inactive; TRPC6 inh: inactive

What do the screens show for `O=C(CCNC(=O)c1ccc(Cl)cc1)Nc1ccccc1N1CCCCC1`?
TRPC4 inh: -5*; TRPC4 agonist: inactive; TRPC4 PAM: inactive; TRPC6 act: inactive; TRPC6 inh: inactive

How did Cc1cccc(Cc2c(C)nc3c(C(=O)NCc4ccco4)cnn3c2C)c1 do in these assays?
TRPC4 inh: inactive; TRPC4 agonist: inactive; TRPC4 PAM: 97*; TRPC6 act: inactive; TRPC6 inh: inactive

How did CC(C)N(CC#CC(O)(c1ccccc1)c1ccccc1)CCO do in these assays?
TRPC4 inh: inactive; TRPC4 agonist: inactive; TRPC4 PAM: inactive; TRPC6 act: inactive; TRPC6 inh: inactive

Results for CN(C)C(=O)C(OC(=O)c1ccc2ccccc2n1)c1ccccc1 (stereo not drawn) ?
TRPC4 inh: inactive; TRPC4 agonist: inactive; TRPC4 PAM: inactive; TRPC6 act: inactive; TRPC6 inh: inactive

What do the screens show for `C=CCON1C(=O)C(=O)N(OCC=C)[C@H]2CCCC[C@H]21`?
TRPC4 inh: inactive; TRPC4 agonist: inactive; TRPC4 PAM: inactive; TRPC6 act: inactive; TRPC6 inh: inactive

What do the screens show for `Cc1ccc([N+](=O)[O-])cc1NC(=S)NC(=O)c1c(Cl)cnn1C`?
TRPC4 inh: inactive; TRPC4 agonist: inactive; TRPC4 PAM: inactive; TRPC6 act: inactive; TRPC6 inh: inactive

What do the screens show for `O=C(NCc1ccco1)c1sc(=S)n2c1[nH]c(=O)c1ccccc12`?
TRPC4 inh: inactive; TRPC4 agonist: 114*; TRPC4 PAM: inactive; TRPC6 act: inactive; TRPC6 inh: inactive

What do the screens show for `CSCC[C@H](NC(=O)N1CCn2c1nc1ccccc12)C(=O)NCc1ccc(C)cc1`?
TRPC4 inh: inactive; TRPC4 agonist: inactive; TRPC4 PAM: 43*; TRPC6 act: inactive; TRPC6 inh: inactive

Results for CCOC(=O)C1CCCN(CC(=O)c2ccc(F)cc2)C1 (stereo not drawn) ?
TRPC4 inh: inactive; TRPC4 agonist: 81*; TRPC4 PAM: inactive; TRPC6 act: inactive; TRPC6 inh: inactive
